# Assay results: ChEMBL document CHEMBL4024793, “Development of Stem-Cell-Mobilizing Agents Targeting CXCR4 Receptor for Peripheral Blood Stem Cell Transplantation and Beyond” (J Med Chem, 2018)
# Tests used:
# [1] = target: C-C chemokine receptor type 1 (Homo sapiens) (UniProt P32246); assay: Antagonist activity at human CCR1 expressed in CHOK1 cells assessed as inhibition of CCL3-induced cAMP accumulation at 10 uM preincubated for 30 mins followed agonist addition measured after 30 to 60 mins; type: functional, cell-based
# In short: (§1)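 GPCR cAMP assay with a single test concentration of 10 μM; result expressed as percentage inhibition for each chemokine receptor.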
# [2] = target: C-C chemokine receptor type 10 (Homo sapiens) (UniProt P46092); assay: Antagonist activity at human CCR10 expressed in CHOK1 cells assessed as inhibition of CCL27-induced cAMP accumulation at 10 uM preincubated for 30 mins followed agonist addition measured after 30 to 60 mins; type: functional, cell-based; in short: as §1
# [3] = target: C-X-C chemokine receptor type 1 (Homo sapiens) (UniProt P25024); assay: Antagonist activity at human CXCR1 expressed in CHOK1 cells assessed as inhibition of interleukin-8-induced cAMP accumulation at 10 uM preincubated for 30 mins followed agonist addition measured after 30 to 60 mins; type: functional, cell-based; in short: as §1
# [4] = test system: Mus musculus; assay: Therapeutic ratio of MTD for sc dosed C57BL/6 mouse to MED for hematopoietic stem cell mobilization in sc dosed C57BL/6 mouse
# In short: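 MTD: C57BL/6 or ICR male mice dosed SC from low to high, n = 3 per group; MTD is the highest dose with zero mortality (0/3). MED: lowest SC dose raising blood CXCR4⁺ cells at 2 h, by flow cytometry, in the escalating-dose study. Ratio calculated as MTD/MED.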
# [5] = target: Muscarinic acetylcholine receptor M2 (Homo sapiens) (UniProt P08172); assay: Displacement of [3H]AF-DX 384 from recombinant human Muscarinic M2 receptor at 10 uM after 60 mins by scintillation counting
# [6] = target: Cytochrome P450 3A4 (Homo sapiens, UniProt P08684); assay: Inhibition of human liver microsomal CYP3A4; type: ADME
# [7] = test system: Mus musculus; assay: In vivo antagonist activity at CXCR4 in C57BL/6 mouse assessed as induction of monocytes molization at 35 mg/kg, sc measured after 2 hrs relative to untreated control; type: functional
# [8] = test system: Rattus norvegicus; assay: Toxicity in Sprague-Dawley rat assessed as effect on lung color at 50 mg/kg/day, sc administered for 14 days relative to control; type: organism-based; details: in vivo, 336 h
# In short: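 Non-GLP 14-day repeated-dose study in SD rats given 50 mg/kg/day SC. Major organs (liver, kidney, lung, heart) compared with vehicle for size, weight and colour. Blood analysed for hematological and biochemical parameters.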
# Sequence of C-C chemokine receptor type 1 (Homo sapiens) (P32246 whole entry): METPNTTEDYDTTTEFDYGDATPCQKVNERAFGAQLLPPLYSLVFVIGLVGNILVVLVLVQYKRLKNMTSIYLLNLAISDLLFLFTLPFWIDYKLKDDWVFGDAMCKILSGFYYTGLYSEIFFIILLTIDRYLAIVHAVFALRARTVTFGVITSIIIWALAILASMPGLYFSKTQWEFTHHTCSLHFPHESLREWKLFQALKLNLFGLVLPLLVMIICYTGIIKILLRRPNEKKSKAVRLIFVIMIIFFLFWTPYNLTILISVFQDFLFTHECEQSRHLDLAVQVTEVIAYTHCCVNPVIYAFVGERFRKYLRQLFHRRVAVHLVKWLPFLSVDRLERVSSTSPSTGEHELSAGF
# Sequence of C-C chemokine receptor type 10 (Homo sapiens) (P46092 whole entry): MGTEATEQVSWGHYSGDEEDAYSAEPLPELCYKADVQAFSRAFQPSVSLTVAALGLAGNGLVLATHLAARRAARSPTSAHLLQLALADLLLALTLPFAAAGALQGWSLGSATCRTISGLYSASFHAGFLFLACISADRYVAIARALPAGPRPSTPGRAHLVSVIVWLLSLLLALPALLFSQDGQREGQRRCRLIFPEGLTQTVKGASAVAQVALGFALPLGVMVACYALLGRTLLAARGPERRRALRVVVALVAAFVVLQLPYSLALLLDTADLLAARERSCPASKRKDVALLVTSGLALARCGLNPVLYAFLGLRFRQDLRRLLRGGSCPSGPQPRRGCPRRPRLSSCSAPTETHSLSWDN
# Sequence of Muscarinic acetylcholine receptor M2 (Homo sapiens) (P08172 whole entry): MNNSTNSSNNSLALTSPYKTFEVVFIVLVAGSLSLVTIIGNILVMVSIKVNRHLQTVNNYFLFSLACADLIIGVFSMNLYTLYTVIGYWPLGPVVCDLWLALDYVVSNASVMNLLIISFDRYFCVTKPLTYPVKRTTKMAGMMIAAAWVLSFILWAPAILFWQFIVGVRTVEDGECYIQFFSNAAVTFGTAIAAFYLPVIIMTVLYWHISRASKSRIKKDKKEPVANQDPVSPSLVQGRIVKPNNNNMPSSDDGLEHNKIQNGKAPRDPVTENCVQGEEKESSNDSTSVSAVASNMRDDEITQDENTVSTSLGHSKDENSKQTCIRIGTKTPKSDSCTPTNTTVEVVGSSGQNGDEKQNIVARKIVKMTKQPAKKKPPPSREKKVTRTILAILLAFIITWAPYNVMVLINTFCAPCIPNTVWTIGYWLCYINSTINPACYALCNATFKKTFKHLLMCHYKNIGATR
# Sequence of Cytochrome P450 3A4 (P08684 whole entry): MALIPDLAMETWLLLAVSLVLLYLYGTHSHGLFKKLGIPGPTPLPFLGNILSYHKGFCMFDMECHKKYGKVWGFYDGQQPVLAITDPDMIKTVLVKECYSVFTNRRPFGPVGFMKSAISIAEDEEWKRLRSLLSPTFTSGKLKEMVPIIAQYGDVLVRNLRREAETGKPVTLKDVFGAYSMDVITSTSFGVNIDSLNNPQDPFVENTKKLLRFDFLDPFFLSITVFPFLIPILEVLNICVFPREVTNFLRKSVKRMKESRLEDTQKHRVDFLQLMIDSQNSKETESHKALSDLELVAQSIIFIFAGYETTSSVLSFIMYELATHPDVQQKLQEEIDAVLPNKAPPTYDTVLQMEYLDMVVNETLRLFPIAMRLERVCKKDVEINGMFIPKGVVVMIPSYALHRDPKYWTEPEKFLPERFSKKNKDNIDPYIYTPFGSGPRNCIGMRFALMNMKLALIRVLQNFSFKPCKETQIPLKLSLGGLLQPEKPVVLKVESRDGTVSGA
# Sequence of C-X-C chemokine receptor type 1 (Homo sapiens) (P25024 whole entry): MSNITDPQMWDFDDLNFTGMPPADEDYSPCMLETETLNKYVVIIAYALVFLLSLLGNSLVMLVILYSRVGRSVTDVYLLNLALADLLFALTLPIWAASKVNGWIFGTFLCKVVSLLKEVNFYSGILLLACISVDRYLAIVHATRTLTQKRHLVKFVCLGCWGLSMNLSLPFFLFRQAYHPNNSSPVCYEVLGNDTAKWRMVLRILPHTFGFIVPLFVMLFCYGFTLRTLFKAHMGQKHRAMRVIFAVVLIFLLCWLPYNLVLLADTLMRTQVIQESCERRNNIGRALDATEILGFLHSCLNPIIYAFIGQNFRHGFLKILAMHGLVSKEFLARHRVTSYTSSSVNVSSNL
structure (smiles),measurement,setting,value
Cc1cc(NC2CCN(C(=O)CCNCC(=O)O)CC2)nc(NCc2cn(CCCNCCCNC3CCCCC3)nn2)n1,Efficacy,[1],-1.2%
same,Efficacy,[2],0.5%
same,Efficacy,[3],0.3%
same,TI,[4],12.5
same,inhibition,[5],70%
same,IC50,[6],> 100 µM
same,fold change (FC),[7],2 - 4
same,Activity,[8],Non-Toxic
